Only some compounds are listed: those with a hit (about 9.6% of all), similar ones and a draw of the others.
MT stabilizer: stabilizes microtubules in HeLa cells; % tubulin-high responders, % at 10 µM; AID 2205; hit rate 0.83% among 200,000; HeLa tubulin immunostaining HCS, 24 h; share of cells brighter than vehicle mean+2SD;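 active = plate Z-score above 3 for both tubulin-high and condensed-nucleus cell shares, with cell loss under 80%, at 10 µM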;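 note: anti alpha tubulin signal scored within the nucleus-defined area of each cell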
BaF3 parental: counter-screen for JAK2V617F inhibitors: parental Ba/F3 viability inhibitors; CellTiter-Glo ATP luminescence; inhibition, % at 5.6 µM; hit rate 1.1% among 220,000; AID 1486;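 active = inhibition above a per-campaign cutoff, the mean inhibition of all tested compounds plus 3 SD, cut at about 27% in these data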;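 note: 0% = DMSO wells and 100% = JAK Inhibitor I control wells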
APP transl inh: APP translation inhibition. hit rate 0.82% among 190,000. SH-SY5Y APP 5'UTR-luciferase reporter, luminescence. inhibition, % at 2 µM;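 active = inhibition above a set limit, derived from the sample mean plus 3 SD, cut at about 45% in these data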
b-catenin transl: beta-catenin nuclear translocation modulation | HeLa beta-catenin nuclear translocation, immunofluorescence imaging | nuclear translocation activity, % at 5 µM | hit rate 0.3% among 190,000;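 active = nuclear translocation activity above 50% at 5 µM, with a well cell count of 50 or more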;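 note: per-cell ratio of nuclear to cytoplasmic median beta-catenin stain intensity; plate controls were DMSO negative control for no effect and GSK-3 inhibitor IX positive control for full effect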
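assay system = human HeLa cells, endogenous beta-catenin | times = compound treatment 24 h, 37°C, 5% CO2 | detection = Anti-beta-catenin immunofluorescence on PFA-fixed, Triton-permeabilized cells, DAPI nuclei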
Ba/F3 V617F tox: lowers viability of Ba/F3 cells expressing EpoR and JAK2V617F. hit rate 1.1% among 220,000. inhibition, % at 5.6 µM. AID 1446. ATP luminescence;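 active = inhibition above the campaign mean plus 3 SD over all tested compounds, cut at about 24% in these data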;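 note: cytokine-independent growth of Ba/F3 cells driven by EpoR plus mutant JAK2; 0% = DMSO-treated cells and 100% = JAK inhibitor I control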
L major viab: Leishmania major promastigote growth inhibition; Leishmania major promastigotes, resazurin fluorescence viability; inhibition, % at 10 µM; hit rate 9% among 200,000; AID 1063; in the data active = inhibition above about 50%;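 note: promastigotes grown with compound for 44 hours at 28 °C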
Numbers without * were called inactive.

Screening COc1ccc(NCc2ccc3c(c2)OCO3)cc1Cl returned MT stabilizer 2, BaF3 parental 4, APP transl inh -10, b-catenin transl 1, Ba/F3 V617F tox -3 and L major viab 84*.
`CCCC(=O)Nc1cc(OC)c(OC)cc1C(=O)O` gave MT stabilizer 2, BaF3 parental 4, APP transl inh 8, b-catenin transl -5, Ba/F3 V617F tox 2 and L major viab -4.
For CC1(C)Cc2c(sc3ncnc(NNC(=S)NCc4ccccc4)c23)CO1 the results were MT stabilizer 29*, BaF3 parental 80*, APP transl inh 56*, b-catenin transl 0, Ba/F3 V617F tox 73* and L major viab -7.
CC(C)(C)c1ccccc1OCCCCCNCCO was read as MT stabilizer 5, BaF3 parental 8, APP transl inh -20, b-catenin transl -1, Ba/F3 V617F tox 1 and L major viab 93*.
For CCNC(=S)NNC(=O)c1cccn(Cc2ccc(Cl)cc2Cl)c1=O the results were MT stabilizer 1, BaF3 parental 6, APP transl inh -6, Ba/F3 V617F tox -2 and L major viab -3.
For CC#CCNCc1ccccc1 the results were MT stabilizer 3, BaF3 parental 35*, APP transl inh -2, b-catenin transl -2, Ba/F3 V617F tox 2 and L major viab 3.
Screening COc1cc(NC(=O)c2cccs2)c(C(=O)OCC(=O)c2cc(C)n(-c3ccccc3)c2C)cc1OC returned MT stabilizer 2, BaF3 parental 9, APP transl inh 22, b-catenin transl -3, Ba/F3 V617F tox 1 and L major viab 19.
`O=S(=O)(/N=C(/c1ccccc1)N1CCCCC1)c1ccccc1` gave MT stabilizer 2, BaF3 parental 7, APP transl inh 2, b-catenin transl -2, Ba/F3 V617F tox 0 and L major viab 32.
`Cc1ccc(C)c(NS(=O)(=O)c2cc(C(=O)NCCSC3CCCCC3)ccc2C)c1` gave MT stabilizer 4, BaF3 parental 3, APP transl inh -10, b-catenin transl 1, Ba/F3 V617F tox -2 and L major viab 97*.
`CC(C)NC(=O)Cn1c(SCC(=O)N2c3ccccc3CC2C)nc2ccccc21` (stereo not drawn) gave MT stabilizer 5, BaF3 parental 95*, APP transl inh 0, b-catenin transl -3, Ba/F3 V617F tox 3 and L major viab 13.
OCCNCCOCCOc1ccccc1-c1ccccc1 was read as MT stabilizer 4, BaF3 parental 14, APP transl inh -10, b-catenin transl -2, Ba/F3 V617F tox 5 and L major viab 62*.
Cc1ccc(S(=O)(=O)N2CCCCC2)cc1NC(=S)NC(=O)c1ccco1 was read as BaF3 parental -1, b-catenin transl -1 and Ba/F3 V617F tox 0.
`CCSc1ccccc1C(=O)Nc1ccc([N+](=O)[O-])cc1OC` gave MT stabilizer 4, BaF3 parental 2, APP transl inh 9, b-catenin transl 1, Ba/F3 V617F tox -3 and L major viab 1.
`O=C(C1=C[C@H](c2csc3ccccc23)C[C@H](OCc2ccc(CO)cc2)O1)N1CCN(Cc2ccccc2)CC1` gave MT stabilizer 4, BaF3 parental 2, APP transl inh 3, b-catenin transl -2, Ba/F3 V617F tox 2 and L major viab 21.
For O=C(COc1ccc2c(c1)OCO2)Nc1ccccc1C(F)(F)F the results were MT stabilizer 3, BaF3 parental 2, APP transl inh -34, b-catenin transl -1, Ba/F3 V617F tox 2 and L major viab 0.
Screening O=C(CNC(=O)c1cccc(F)c1)N/N=C/c1ccc([N+](=O)[O-])s1 returned MT stabilizer 2, BaF3 parental 11, APP transl inh 5, b-catenin transl 0, Ba/F3 V617F tox 4 and L major viab 100*.
`CCOC(=O)c1cc2c(=O)n3ccccc3nc2n(C(C)C)c1=NC(=O)c1c(-c2ccccc2Cl)noc1C` gave MT stabilizer 3, BaF3 parental 9, APP transl inh 1, b-catenin transl 1, Ba/F3 V617F tox 2 and L major viab 88*.
`COc1ccc(NC(=O)NCCCN2CCCC2=O)c(OC)c1` gave MT stabilizer 1, BaF3 parental 4, APP transl inh 3, Ba/F3 V617F tox 0 and L major viab -3.
Screening CN(c1cccc(NC(=O)c2ccc(C(C)(C)C)cc2)c1)S(C)(=O)=O returned MT stabilizer 4, BaF3 parental 1, APP transl inh -91, b-catenin transl -1, Ba/F3 V617F tox -1 and L major viab 17.
Screening O=c1c2c(-c3ccccc3)csc2ncn1/N=C/c1cccc([N+](=O)[O-])c1O returned MT stabilizer 4, BaF3 parental 7, APP transl inh 13, b-catenin transl 0, Ba/F3 V617F tox 2 and L major viab 2.
`CC1(C)CC(=O)c2cc(N=C/C(C(=O)c3ccccc3)=C(\O)c3ccccc3)c(=O)oc2C1` gave MT stabilizer 2, BaF3 parental 1, APP transl inh -38, b-catenin transl -1, Ba/F3 V617F tox -2 and L major viab -7.
For Cc1ccc2nc(N=C(N)N)nc(C)c2c1 the results were MT stabilizer 3, BaF3 parental 42*, APP transl inh -14, b-catenin transl 2, Ba/F3 V617F tox 50* and L major viab 26.
For CCOc1ccc(Oc2c(/C=N/NC(N)=O)c(C)nn2-c2ccccc2)cc1 the results were MT stabilizer 4, BaF3 parental 12, APP transl inh -1, b-catenin transl 0, Ba/F3 V617F tox 4 and L major viab 98*.
Screening COc1ccc(C(C)=O)cc1COC(=O)c1c(C)noc1C returned MT stabilizer 2, BaF3 parental 2, APP transl inh -7, b-catenin transl 1, Ba/F3 V617F tox 0 and L major viab -4.
COc1ccc(Br)cc1C(=O)Nc1ccccc1N1CCN(C(=O)c2ccccc2)CC1 was read as MT stabilizer 3, BaF3 parental 7, APP transl inh -7, b-catenin transl 2, Ba/F3 V617F tox 0 and L major viab 55*.
`O=C(NCc1ccc2c3c(cccc13)C(=O)N2)c1cccs1` gave BaF3 parental -2, b-catenin transl 0 and Ba/F3 V617F tox 5.
O=C(NCCCn1ccnc1)C(=O)c1c[nH]c2ccccc12 was read as MT stabilizer 3, BaF3 parental 9, APP transl inh 20, b-catenin transl 5, Ba/F3 V617F tox -2 and L major viab -5.
Screening Nc1c(Cl)ncnc1NCCc1ccc(O)cc1 returned BaF3 parental 29*, b-catenin transl 0 and Ba/F3 V617F tox 5.
`O=C(c1c(Cl)nc2sccn12)N(C(=O)c1c(Cl)nc2sccn12)c1ccc(Cl)cn1` gave MT stabilizer 2, BaF3 parental -2, APP transl inh -127, Ba/F3 V617F tox -4 and L major viab 28.
